Results as given in ChEMBL document CHEMBL4706708, “Improving the solubility of anti-proliferative thieno[2,3-b]quinoline-2-carboxamides” (Bioorg Med Chem, 2021).
In brackets after ≈: the same amount, converted by molar mass.

What was measured:
[1] = Thermodynamic solubility of compound in water measured after 15 mins RP-HPLC analysis; format: physicochemical; conditions: read-out: Therm_solubility
[2] = system: HCT-116; test: Antiproliferative activity against human HCT-116 cells assessed as cell growth at 1 uM measured after 3 days by [3H]-thymidine incorporation assay relative to control; format: functional; conditions: HCT-116, 72 h, time 3 day, read-out: Activity
Outline: (§1)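 HCT116 and MDA-MB-231 cells from ATCC, seeded at 3000 cells/well, exposed to inhibitor for three days; 0.04 µCi 3H-thymidine added per well 5 h before harvest onto glass fibre filters, incorporation counted by scintillation and expressed relative to untreated controls. Triplicate wells, at least two independent experiments. Single-point screen at 1 µM; IC50 determined from varying concentrations.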

[3] = system: MDA-MB-231; test: Antiproliferative activity against human MDA-MB-231 cells assessed as cell growth at 1 uM measured after 3 days by [3H]-thymidine incorporation assay relative to control; format: functional; conditions: MDA-MB-231, 72 h, time 3 day, read-out: Activity; outline: as §1

SMILES	solubility thermodynamic at 0.25 h [1] [µg/mL]	growth at 1 µM [2] [%]	growth at 1 µM [3] [%]
Nc1c(C(=O)Nc2cccc(Cl)c2)sc2nc3c(cc12)CN(Cc1ccccc1)CC3	0.213 (≈ 0.474 µM)	89.9	80.5
Cc1ccccc1NC(=O)c1sc2nc3c(cc2c1N)CN(Cc1ccccc1)CC3	0.26 (≈ 0.607 µM)	96.4	109
COc1ccc(NC(=O)c2sc3nc4c(cc3c2N)CN(Cc2ccccc2)CC4)cc1	0.197 (≈ 0.443 µM)	87.4	94.1
CC(=O)c1cc2c(N)c(C(=O)Nc3ccccc3Cl)sc2nc1C	0.13 (≈ 0.361 µM)	87.3	99.6
CN1CCc2nc3sc(C(=O)Nc4ccccc4)c(N)c3cc2C1	–	100	91.2
Nc1c(C(=O)Nc2ccc3c(c2)OCCO3)sc2nc3c(cc12)CN(Cc1ccccc1)CC3	0.7 (≈ 1.48 µM)	83.2	94.9
CC(=O)c1cc2c(N)c(C(=O)Nc3cccc(C(F)(F)F)c3C)sc2nc1C	1.17 (≈ 2.87 µM)	106	67.7
Nc1c(C(=O)Nc2cccc3ncccc23)sc2nc3c(cc12)C(=O)CCC3	0.41 (≈ 1.06 µM)	96.3	96.9
CC(=O)c1cc2c(N)c(C(=O)Nc3cncc4ccccc34)sc2nc1C	0.09 (≈ 0.239 µM)	96.2	105
COc1cccc(NC(=O)c2sc3nc4c(cc3c2N)CN(Cc2ccccc2)CC4)c1	0.3 (≈ 0.675 µM)	85.2	90.7
CC(=O)c1cc2c(N)c(C(=O)Nc3cccc4ccncc34)sc2nc1C	1.06 (≈ 2.82 µM)	108	101
Nc1c(C(=O)Nc2cncc3ccccc23)sc2nc3c(cc12)C(=O)CCC3	0.71 (≈ 1.83 µM)	97.8	111
Nc1c(C(=O)Nc2ccccn2)sc2nc3c(cc12)C(=O)CCC3	0.64 (≈ 1.89 µM)	10.2	27
Nc1c(C(=O)Nc2ccccc2)sc2nc3c(cc12)CN(C(=O)OCc1ccccc1)CC3	1.93 (≈ 4.21 µM)	3.1	17.5
Nc1c(C(=O)Nc2ccccc2)sc2nc3c(cc12)CNCC3	40.5 (≈ 125 µM)	100	89.7
Nc1c(C(=O)Nc2cccc3cccnc23)sc2nc3c(cc12)CN(Cc1ccccc1)CC3	1.17 (≈ 2.51 µM)	98.2	104
Cc1c(F)cccc1NC(=O)c1sc2nc3c(cc2c1N)CN(Cc1ccccc1)CC3	0.84 (≈ 1.88 µM)	98.1	97.3
COc1cccc(NC(=O)c2sc3nc(C)c(C(C)=O)cc3c2N)c1	1.1 (≈ 3.09 µM)	96.5	96
Cc1nc2sc(C(=O)Nc3ccncc3)c(N)c2cc1C(C)O (stereo unspecified)	2.85 (≈ 8.68 µM)	111	113
Cc1ccccc1NC(=O)c1sc2nc3c(cc2c1N)COCC3	7.52 (≈ 22.2 µM)	101	103

SMILES	solubility thermodynamic at 0.25 h [1] [µg/mL]	growth at 1 µM [2] [%]	growth at 1 µM [3] [%]
Cc1nc2sc(C(=O)Nc3cccc4ncccc34)c(N)c2cc1C(C)O (stereo unspecified)	0.89 (≈ 2.35 µM)	92	112
Cc1nc2sc(C(=O)Nc3ccnc4ccccc34)c(N)c2cc1C(C)O (stereo unspecified)	18.5 (≈ 49 µM)	93.6	107
CN1CCc2nc3sc(C(=O)Nc4cccc5ccccc45)c(N)c3cc2C1	2.17 (≈ 5.59 µM)	93.5	89
CC(=O)c1cc2c(N)c(C(=O)Nc3ccccn3)sc2nc1C	0.45 (≈ 1.38 µM)	91.7	92.9
Nc1c(C(=O)Nc2ccccc2)sc2nc3c(cc12)COCC3	1.03 (≈ 3.17 µM)	91.5	98.9
Cc1nc2sc(C(=O)Nc3cccc4cccnc34)c(N)c2cc1C(C)O (stereo unspecified)	–	110	102
Cc1nc2sc(C(=O)Nc3cccc4c3OCCO4)c(N)c2cc1C(C)O (stereo unspecified)	3.06 (≈ 7.94 µM)	58.4	62.3
CC(=O)c1cc2c(N)c(C(=O)Nc3cccc(F)c3C)sc2nc1C	0.35 (≈ 0.979 µM)	103	114
Cc1nc2sc(C(=O)Nc3ccccn3)c(N)c2cc1C(C)O (stereo unspecified)	5.43 (≈ 16.5 µM)	96.5	93.8
COc1ccc(NC(=O)c2sc3nc(C)c(C(C)O)cc3c2N)cc1 (stereo unspecified)	1.79 (≈ 5.01 µM)	97.5	114
CC(=O)c1cc2c(N)c(C(=O)Nc3cccc4cnccc34)sc2nc1C	–	111	99.8
Cc1nc2sc(C(=O)Nc3cccc4cnccc34)c(N)c2cc1C(C)O (stereo unspecified)	7.55 (≈ 19.9 µM)	110	102
Nc1c(C(=O)Nc2ccccc2Cl)sc2nc3c(cc12)CN(Cc1ccccc1)CC3	1.06 (≈ 2.36 µM)	99.4	99.8
Cc1nc2sc(C(=O)Nc3ccc4c(c3)OCCO4)c(N)c2cc1C(C)O (stereo unspecified)	0.27 (≈ 0.7 µM)	94.9	105
Nc1c(C(=O)Nc2ccncc2)sc2nc3c(cc12)C(=O)CCC3	1.54 (≈ 4.55 µM)	110	108
CC(=O)c1cc2c(N)c(C(=O)Nc3cccc(Cl)c3)sc2nc1C	1.52 (≈ 4.22 µM)	101	102
Nc1c(C(=O)Nc2cccc3ncccc23)sc2nc3c(cc12)CN(Cc1ccccc1)CC3	0.62 (≈ 1.33 µM)	104	91.3
COc1ccc(NC(=O)c2sc3nc4c(cc3c2N)CN(C)CC4)cc1	2.17 (≈ 5.89 µM)	98.9	90.3
Nc1c(C(=O)Nc2cccc3cccnc23)sc2nc3c(cc12)C(=O)CCC3	0.44 (≈ 1.13 µM)	101	99.2
COc1ccc(NC(=O)c2sc3nc4c(cc3c2N)COCC4)cc1	3.19 (≈ 8.98 µM)	80.1	83.9

SMILES	solubility thermodynamic at 0.25 h [1] [µg/mL]	growth at 1 µM [2] [%]	growth at 1 µM [3] [%]
Cc1nc2sc(C(=O)Nc3cncc4ccccc34)c(N)c2cc1C(C)O (stereo unspecified)	–	109	106
Nc1c(C(=O)Nc2cccc3c2OCCO3)sc2nc3c(cc12)C(=O)CCC3	0.12 (≈ 0.303 µM)	18.6	17.8
CC(=O)c1cc2c(N)c(C(=O)Nc3ccncc3)sc2nc1C	0.45 (≈ 1.38 µM)	103	97.2
Cc1ccccc1NC(=O)c1sc2nc(C)c(C(C)O)cc2c1N (stereo unspecified)	29.5 (≈ 86.5 µM)	99.9	97.9
Nc1c(C(=O)Nc2ccnc3ccccc23)sc2nc3c(cc12)CN(Cc1ccccc1)CC3	3.83 (≈ 8.23 µM)	82.8	104
Nc1c(C(=O)Nc2cccc3cnccc23)sc2nc3c(cc12)CN(Cc1ccccc1)CC3	1.12 (≈ 2.41 µM)	110	108
Nc1c(C(=O)Nc2cccc3ccncc23)sc2nc3c(cc12)CN(Cc1ccccc1)CC3	2.79 (≈ 5.99 µM)	103	108
Nc1c(C(=O)Nc2cccc3cnccc23)sc2nc3c(cc12)C(=O)CCC3	1.67 (≈ 4.3 µM)	103	107
Nc1c(C(=O)Nc2ccc3c(c2)OCCO3)sc2nc3c(cc12)C(=O)CCC3	0.32 (≈ 0.809 µM)	76.2	102
CC(=O)c1cc2c(N)c(C(=O)Nc3ccc4c(c3)OCCO4)sc2nc1C	0.19 (≈ 0.496 µM)	104	103
Nc1c(C(=O)Nc2ccnc3ccccc23)sc2nc3c(cc12)C(=O)CCC3	0.64 (≈ 1.65 µM)	101	107
Nc1c(C(=O)Nc2cccc3c2OCCO3)sc2nc3c(cc12)CN(Cc1ccccc1)CC3	2.1 (≈ 4.44 µM)	88.2	89.3
COc1cccc(NC(=O)c2sc3nc4c(cc3c2N)CN(Cc2ccccc2)CC4)c1C	1.89 (≈ 4.12 µM)	101	106
Nc1c(C(=O)Nc2cccc3ccccc23)sc2nc3c(cc12)COCC3	4 (≈ 10.7 µM)	100	78.3
CC(=O)c1cc2c(N)c(C(=O)Nc3cccc4ncccc34)sc2nc1C	1.3 (≈ 3.45 µM)	93	98.7
Cc1nc2sc(C(=O)Nc3ccccc3)c(N)c2cc1C(C)O (stereo unspecified)	3.51 (≈ 10.7 µM)	95.3	107
Nc1c(C(=O)Nc2cccc3ccncc23)sc2nc3c(cc12)C(=O)CCC3	1.94 (≈ 4.99 µM)	98.1	115
Cc1nc2sc(C(=O)Nc3cccc4ccncc34)c(N)c2cc1C(C)O (stereo unspecified)	10.1 (≈ 26.6 µM)	83.1	94.6
Cc1ccccc1NC(=O)c1sc2nc3c(cc2c1N)CN(C)CC3	5.61 (≈ 15.9 µM)	101	95.3
CC(=O)c1cc2c(N)c(C(=O)Nc3cccc4cccnc34)sc2nc1C	3 (≈ 7.97 µM)	97	86.7
